Compound activity (PubChem BioAssay)
Beta cell apopt – beta cell apoptosis inhibition; INS-1E cytokine-induced death, ATP luminescence, 48 h; percent of positive-control rescue, neutral wells zero; protection from apoptosis, % (test concentration not listed); actives 0.8% (n = 300,000); AID 435005;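 active = Every replicate reaches about 75%, or at least half do and their mean reaches it too, limit read from the data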;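 also: 0% = cytokine-treated negative control wells and 100% = positive control rescue; higher means more ATP so stronger rescue from cytokine killing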
Calb FLC – C. albicans growth modulation with fluconazole | C. albicans CaCi-2 (fluconazole-resistant clinical isolate) + fluconazole, Alamar Blue growth, 48 h | growth inhibition, % (concentration not given with the values) | actives 0.57% (n = 300,000) | AID 1979;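 active = growth inhibition above about 58% in most replicates, limit read from the data, passing the limit was not always enough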;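 also: all wells also contain fluconazole at 8 µg/ml as a sub-toxic cotreatment; 0% = median of DMSO wells and 100% = median of geldanamycin control wells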
SKKanGAS inh – inhibitors of SKKanGAS S. pyogenes growth in kanamycin (SK-promoter or general growth effect) | BacTiter-Glo, 6 h | inhibition, % at 7.5 µM | actives 1.3% (n = 300,000);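 active = mean replicate score, as percent of positive control median, at least 50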;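 also: strain carries kanamycin resistance gene driven by streptokinase promoter and grows in 40 µg/ml kanamycin; loss of luminescence reflects streptokinase promoter inhibition or plain growth inhibition; 0% = median of DMSO wells and 100% = positive control at its reference dose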
Mdm2 MdmX PPI – inhibitors of human Mdm2/MdmX interaction; SaOS-2 split-luciferase Mdm2/MdmX complementation, luminescence; O15151+Q00987; inhibition, % at 8 µM; actives 3% (n = 330,000);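 active = inhibition of at least 50% at 8 µM in the primary screen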
Target sequence (O15151 whole entry, looked up): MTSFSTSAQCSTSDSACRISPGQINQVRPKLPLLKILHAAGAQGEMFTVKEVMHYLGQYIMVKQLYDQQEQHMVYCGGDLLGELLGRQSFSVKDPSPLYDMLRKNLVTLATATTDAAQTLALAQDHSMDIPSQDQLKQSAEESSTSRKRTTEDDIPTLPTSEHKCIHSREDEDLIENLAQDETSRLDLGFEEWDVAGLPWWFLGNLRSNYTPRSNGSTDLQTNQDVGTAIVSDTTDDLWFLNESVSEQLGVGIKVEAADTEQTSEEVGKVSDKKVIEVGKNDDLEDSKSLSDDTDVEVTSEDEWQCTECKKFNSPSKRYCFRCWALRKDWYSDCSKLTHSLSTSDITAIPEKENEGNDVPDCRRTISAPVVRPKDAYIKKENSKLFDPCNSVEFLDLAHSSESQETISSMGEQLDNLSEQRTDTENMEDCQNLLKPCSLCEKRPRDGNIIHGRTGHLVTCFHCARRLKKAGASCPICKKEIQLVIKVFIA
Target sequence (Q00987 whole entry, looked up): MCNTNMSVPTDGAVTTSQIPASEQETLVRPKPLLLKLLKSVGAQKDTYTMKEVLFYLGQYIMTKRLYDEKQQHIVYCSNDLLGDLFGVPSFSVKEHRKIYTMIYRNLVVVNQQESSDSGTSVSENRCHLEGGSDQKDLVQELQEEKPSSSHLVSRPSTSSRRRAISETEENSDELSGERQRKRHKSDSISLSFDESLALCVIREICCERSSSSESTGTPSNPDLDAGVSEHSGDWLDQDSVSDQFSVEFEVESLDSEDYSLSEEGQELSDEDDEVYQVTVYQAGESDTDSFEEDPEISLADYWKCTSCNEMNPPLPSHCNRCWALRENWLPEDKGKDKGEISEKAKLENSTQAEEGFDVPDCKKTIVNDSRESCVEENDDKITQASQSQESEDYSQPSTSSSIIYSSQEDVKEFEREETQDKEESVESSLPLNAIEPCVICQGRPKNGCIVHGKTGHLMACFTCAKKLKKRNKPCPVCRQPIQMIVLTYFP
CSC inhib – blocks cancer stem cells; cancer stem cell-like cells viability, luminescence; inhibition, % at 7.5 µM; actives 1.1% (n = 300,000); AID 2717; in the data active = inhibition above about 75%; tested in HMLE shEcad cells
T cruzi repl – blocks replication of Trypanosoma cruzi; T. cruzi beta-gal in NIH3T3, luminescence, 90 h; inhibition, % (no concentration beside the values); actives 1.4% (n = 300,000); AID 1885;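 active = mean inhibition across valid replicates above about 55%, limit read from the data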;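 also: signal also drops with host cell toxicity which is not excluded here; 0% = plate median of DMSO wells and 100% = zero luminescence signal; higher percent means less beta-gal luminescence so fewer parasites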
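Read-out: Parasite load inhibition, % | Test system: Mouse NIH/3T3 fibroblasts infected with β-gal-expressing T. cruzi Tulahuen C4 | Amount: 5,000 cells/well | Medium: DMEM, 2% fetal bovine serum | Signal: GalScreen β-gal luminescence, detergent lysis, 60 min | Timing: 3 h attach, ≥90 h co-culture | Also added: Tulahuen C4 trypomastigotes, 5000/well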
Mdm2-MdmX conf – human Mdm2/MdmX binding inhibition, confirmed. shares compounds with Mdm2 MdmX PPI. luminescent assay. inhibition, % at 8 µM. actives 55% (n = 10,000); in the data active = inhibition above about 40%
FLuc counter – inhibits full-length luciferase, flagging false Mdm2/MdmX hits; shares compounds with Mdm2 MdmX PPI; inhibition, % at 8 µM; AID 504607; actives 77% (n = 6,200); SaOS-2 full-length luciferase counterscreen, luminescence;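 active = mean inhibition at 8 µM reaching about 37%, which flags the compound as non-specific, limit read from the data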;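 also: p53-null SaOS-2 cells with luciferase driven by a doxycycline-inducible promoter; compound on cells about two nights before reading with doxycycline added after day one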
Numbers without * were called inactive. The list is not random: actives were taken first. Their share in the collection is about 5.7%.

What do the screens show for `O=C([O-])c1ccc(-[n+]2c(-c3ccccc3)cc(-c3ccccc3)cc2-c2ccccc2)cc1`?
Beta cell apopt: 12; Calb FLC: -22; SKKanGAS inh: -1; Mdm2 MdmX PPI: 2; CSC inhib: -9; T cruzi repl: 31

How did CN(C)CCN(C(=O)COc1ccc(Cl)cc1)c1nc2cc3c(cc2s1)OCO3 do in these assays?
Calb FLC: -5; SKKanGAS inh: -1; Mdm2 MdmX PPI: -2; CSC inhib: -15; T cruzi repl: 35

What do the screens show for `Clc1ccc(C[n+]2c(-c3ccccc3)cc(-c3ccccc3)cc2-c2ccccc2)cc1`?
Beta cell apopt: 122*; Calb FLC: 1; SKKanGAS inh: 1; Mdm2 MdmX PPI: 90*; CSC inhib: 5; T cruzi repl: 56*; Mdm2-MdmX conf: 84*; FLuc counter: 19

How did C[C@@H]1C[C@H]2OC(=O)C3(CO3)[C@H]2[C@H](O)[C@]2(C)C(=O)C3OC3[C@@H]12 (stereo partly specified) do in these assays?
Beta cell apopt: -8; Calb FLC: 16; SKKanGAS inh: -3; Mdm2 MdmX PPI: 51*; CSC inhib: 58; T cruzi repl: -41; Mdm2-MdmX conf: 36; FLuc counter: 21

How did C[C@]12CCC3C(CC[C@@H]4C[C@H](O)CC[C@]34C)C1CCC2=O (stereo partly specified) do in these assays?
Beta cell apopt: 1; Mdm2 MdmX PPI: 17; CSC inhib: -3

How did C1=NCCc2c1[nH]c1ccccc21 do in these assays?
Calb FLC: -1; SKKanGAS inh: 8; Mdm2 MdmX PPI: 52*; CSC inhib: -4; T cruzi repl: 27; Mdm2-MdmX conf: -54

What do the screens show for `COc1ccc2c(c1O)[C@]13CCN(C)[C@H](C2)[C@@H]1CCC(=O)C3`?
Beta cell apopt: -6; Calb FLC: 1; SKKanGAS inh: -3; Mdm2 MdmX PPI: 18; CSC inhib: -16; T cruzi repl: -2

Results for N=c1c2c(n(Cc3ccc(Cl)cc3Cl)c3c1CCC3)CCCC2 ?
Beta cell apopt: 121*; Calb FLC: -2; SKKanGAS inh: 6; Mdm2 MdmX PPI: 82*; CSC inhib: 16; T cruzi repl: 51; Mdm2-MdmX conf: 37; FLuc counter: 59*

Results for COc1cc(/C=C(/C)[N+](=O)[O-])ccc1OCc1ccccc1Cl ?
Beta cell apopt: 92*; Mdm2 MdmX PPI: 95*; CSC inhib: 78*; T cruzi repl: 61*; Mdm2-MdmX conf: 100*; FLuc counter: 51*

How did CCOC(=O)c1c(C)n(Cc2ccccc2)c2ccc(OCC(O)CNC(C)(C)C)cc12 (stereo unspecified) do in these assays?
Beta cell apopt: 8; Calb FLC: -16; SKKanGAS inh: 1; Mdm2 MdmX PPI: 51*; CSC inhib: -4; T cruzi repl: 30; Mdm2-MdmX conf: 26

How did CCOc1ccc(N=Cc2c(O)n(-c3cc(C)cc(C)c3)c(=O)[nH]c2=O)cc1 do in these assays?
Beta cell apopt: 2; Calb FLC: -4; SKKanGAS inh: -1; Mdm2 MdmX PPI: 43; CSC inhib: -12; T cruzi repl: 4

Results for CC1CCC(NC(=O)CNC(=S)N2CC3CC(C2)c2cccc(=O)n2C3)CC1 (stereo unspecified) ?
Beta cell apopt: -9; Calb FLC: 10; SKKanGAS inh: -2; Mdm2 MdmX PPI: -6; CSC inhib: -2; T cruzi repl: -3

What do the screens show for `NCCc1ccccc1`?
Beta cell apopt: -6; Calb FLC: -7; SKKanGAS inh: -1; Mdm2 MdmX PPI: 9; CSC inhib: -16; T cruzi repl: -27

What do the screens show for `CCn1c(NN=O)nc2ccccc21`?
Beta cell apopt: 99*; Calb FLC: 80*; SKKanGAS inh: 27; Mdm2 MdmX PPI: 77*; CSC inhib: 52; T cruzi repl: inconclusive; Mdm2-MdmX conf: 72*; FLuc counter: 21

What do the screens show for `O=[N+]([O-])c1ccc(NC2CCCC2)c2ccncc12`?
Beta cell apopt: 4; Calb FLC: -10; SKKanGAS inh: 0; Mdm2 MdmX PPI: 44; CSC inhib: -4; T cruzi repl: 7

How did CC(C)c1ccc(NC(=O)CCNC(=O)N2C[C@H]3C[C@@H](C2)c2cccc(=O)n2C3)cc1 do in these assays?
Calb FLC: -2; SKKanGAS inh: -2; Mdm2 MdmX PPI: 3; CSC inhib: -6; T cruzi repl: 7

How did CCn1ccnc1CN1CCCC(C(=O)c2ccc(SC)cc2)C1 (stereo unspecified) do in these assays?
Beta cell apopt: -6; Calb FLC: -15; SKKanGAS inh: -11; Mdm2 MdmX PPI: 9; CSC inhib: 10; T cruzi repl: 5
